Compound activity: PubChem, several laboratories
EBI2 antag: blocks human EBI2 receptor beta-arrestin signaling | P32249 | AID 651636 | EBI2 beta-arrestin recruitment, luminescence, 7a,25-OHC stimulated | 360,000 tested, 0.81% active | inhibition, % at 5 µM; in the data active = inhibition above about 38%;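 note: enzyme fragment complementation signal reports receptor beta-arrestin coupling in cells; 0% = agonist plus DMSO wells and 100% = wells without agonist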
APJ agonist: agonists of human APJ apelin receptor; P35414; CHO-K1 APJ PathHunter beta-arrestin, luminescence; 0% DMSO wells, 100% apelin; activation, % at 20 µM; 330,000 tested, 0.11% active; AID 2520;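 active = activation more than six SD over the plate average, tested at 20 µM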;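 note: 0% = DMSO alone and 100% = apelin-13 at 10 nM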
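system = engineered CHO-K1 APJ arrestin reporter cells | input = 1000 cells per well | timing = overnight seeding, 90 min compound at 25 °C, 1 h detection | measured by = enzyme-fragment complementation luminescence | read-out = beta-arrestin recruitment to APJ as agonist activity, luminescent signal | control set = negative DMSO alone, positive Apelin-13 at 10 nM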
Beta2AR agonist: agonists of human beta-2 adrenergic receptor inducing internalization | response, % (test concentration not listed) | Am2.2-beta2AR cells, FAP receptor internalization, flow cytometry | P07550 | AID 504454 | 340,000 tested, 0.43% active;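 active = response above a set limit, near 3 SD of response in nonfluorescent compounds, cut at about 42% in these data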
Target sequence (P07550 whole entry, looked up): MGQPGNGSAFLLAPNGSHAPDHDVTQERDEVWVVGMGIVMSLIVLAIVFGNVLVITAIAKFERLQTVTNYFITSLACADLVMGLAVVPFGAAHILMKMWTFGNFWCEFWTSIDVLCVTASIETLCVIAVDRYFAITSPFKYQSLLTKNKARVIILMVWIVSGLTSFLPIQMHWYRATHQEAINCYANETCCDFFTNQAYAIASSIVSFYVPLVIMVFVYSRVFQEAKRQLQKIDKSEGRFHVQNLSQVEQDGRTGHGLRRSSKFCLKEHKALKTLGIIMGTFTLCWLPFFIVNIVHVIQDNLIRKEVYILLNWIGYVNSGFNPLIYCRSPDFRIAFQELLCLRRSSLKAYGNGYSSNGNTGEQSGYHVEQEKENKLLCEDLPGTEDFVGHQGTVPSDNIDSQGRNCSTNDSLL
CCR6 antag: antagonists of human CCR6 receptor | P51684 | CHO-K1 CCR6 PathHunter beta-arrestin, luminescence, CCL20-stimulated | inhibition, % at 20 µM | 340,000 tested, 0.49% active | AID 493098;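 active = compounds whose inhibition of the agonist-driven luminescence signal at 20 µM reaches about 50%, limit read from the data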;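 note: cells stimulated with CCL20 at 14 nM final; plate controls were DMSO with CCL20 for no effect and DMSO without agonist for full effect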
CXCR6 block: CXCR6 (human) receptor inhibition | CHO-K1 PathHunter CXCR6 beta-arrestin, luminescence | inhibition, % at 20 µM | 360,000 tested, 0.36% active; in the data active = inhibition above about 34%, passing the limit was not always enough;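 note: antagonist mode with CXCL16 agonist at 10 nM final; 0% = 10 nM CXCL16 with DMSO and 100% = unstimulated wells without agonist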
Target sequence (O00574 whole entry, looked up): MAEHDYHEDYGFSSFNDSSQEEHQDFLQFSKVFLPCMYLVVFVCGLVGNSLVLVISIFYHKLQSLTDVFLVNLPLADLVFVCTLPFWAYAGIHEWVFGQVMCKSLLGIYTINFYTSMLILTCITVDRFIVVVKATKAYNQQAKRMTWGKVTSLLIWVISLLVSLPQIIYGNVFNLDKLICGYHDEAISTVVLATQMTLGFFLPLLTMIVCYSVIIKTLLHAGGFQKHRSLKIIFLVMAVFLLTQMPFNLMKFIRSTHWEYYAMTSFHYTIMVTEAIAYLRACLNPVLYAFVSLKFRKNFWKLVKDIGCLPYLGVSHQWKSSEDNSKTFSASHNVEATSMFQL
APJ antagonist: antagonists of human APJ apelin receptor | P35414 | CHO-K1 APJ beta-arrestin complementation, luminescence | inhibition, % at 20 µM | 330,000 tested, 0.32% active | AID 2521;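 active = inhibition above about 40% at 20 µM, limit read from the data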;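 note: cells challenged with 10 nM apelin-13 agonist together with compound; plate controls were apelin-13 plus DMSO wells for no effect and DMSO wells lacking apelin-13 for full effect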
EBI2 antag conf: EBI2 (human) antagonism, single concentration confirmation; shares compounds with EBI2 antag; EBI2 beta-arrestin luminescence, 7a,25-OHC antagonism; inhibition, % at 5 µM; 2,400 tested, 29% active; AID 651997;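 active = inhibition of at least 50%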
EBI2 agonist: counter-screen for EBI2 antagonists: EBI2 agonist activity | 2,400 tested, under 10 active | shares compounds with EBI2 antag | activation, % at 5 µM | EBI2-expressing cells, agonist mode, luminescence, 60 min; 0% vehicle, 100% 7α,25-dihydroxycholesterol control;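 active = activation of at least 50%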
bGal counter: counter-screen for EBI2 antagonists: E. coli beta-galactosidase inhibition. shares compounds with EBI2 antag. purified beta-galactosidase, luminescent Galacton Star, 15 min. inhibition, % at 5 µM. 2,400 tested, 1% active. AID 652176;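 active = replicate-average signal at least 3 plate SD below neutral wells, shown as high inhibition, flagging enzyme-inhibiting false positives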;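 note: 0% = DMSO wells with enzyme and 100% = wells lacking enzyme; higher means stronger loss of beta-gal luminescence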
* marks the source's active call; other numbers are inactive results; · = not tested or not shown; ! = not active in a repeat. Rows were chosen to be rich in hits. Some 1.8% of all compounds tested hit in one or more screens of this group.

SMILES | EBI2 antag | APJ agonist | Beta2AR agonist | CCR6 antag | CXCR6 block | APJ antagonist | EBI2 antag conf | EBI2 agonist | bGal counter
CCN(CCCNc1cc2c(c(N)c1S(=O)(=O)O)C(=O)c1ccccc1C2=O)c1ccccc1 | -10 | · | · | · | 35 | · | · | · | ·
O=C1C=C(c2cccc3c2Oc2ccccc2S3)C[C@@H](c2ccc(Cl)cc2)C1 | 14 | 2 | -17 | 7 | 4 | 18 | · | · | ·
COc1ccc(C(=O)C2CCN(C(=S)NCC3CCCO3)CC2)cc1 (centres undefined) | 61* | -1 | 8 | 7 | -7 | 5 | 26 | 1 | 5
COc1ccccc1NC(=O)/C(C#N)=C/c1c(C)nn(-c2ccc(F)cc2)c1Cl | 43 | 4 | 6 | -2 | -1 | -9 | · | · | ·
Cc1ccc(C(=O)C2CCN(C(=S)NCC3CCCO3)CC2)cc1 (centres undefined) | 16 | -2 | -5 | 5 | 1 | 11 | · | · | ·
CCn1cc(S(=O)(=O)c2ccccc2)c(=O)c2cc(F)c(N3CCN(C)CC3)cc21 | -7 | 9 | 16 | 4 | -16 | -3 | · | · | ·
CCC(C)c1ccc(NC(=S)Nc2ccc(OC)cc2)cc1 (centres undefined) | 53* | -1 | -5 | 9 | 7 | -6 | 49 | 2 | 4
CN(C)C(CNC(=O)c1ccccc1OCc1ccc(Cl)cc1)c1ccco1 (centres undefined) | 16 | -8 | 0 | 7 | 6 | 17 | · | · | ·
O=C1C=C(c2ccc3ccccc3c2)C[C@@H](c2ccc(Cl)cc2)C1 | 74* | -5 | -8 | 16 | 3 | 3 | 70* | -1 | -5
COc1ccc(CNc2ccc(-c3ccccc3OC)nn2)cc1 | 10 | 0 | 2 | -4 | -3 | -13 | · | · | ·
CCCCCCSc1ccc(-c2nc3ccc(C)cn3c2NCc2ccccc2)cc1OC | 72* | -9 | 16 | 43 | 20 | -3 | 44 | 1 | 2
O=C(c1ccc2ccccc2c1)N1CCN(c2ccc(C(F)(F)F)cn2)CC1 | 85* | -4 | 3 | 14 | -20 | 6 | 71* | 2 | 10
O=C(NNc1ccc(C2CCCCC2)cc1)C(O)(c1ccccc1)c1cccs1 (centres undefined) | 41* | -9 | -4 | 24 | -8 | 31 | 36 | 0 | 8
CC(=O)N1CCOc2ccc(S(=O)(=O)N3CCC(C(=O)NCc4ccc(Cl)cc4)CC3)cc21 | 90* | · | · | · | -6 | · | 80* | 2 | 1
COc1cccc(N2CCN(C(=O)c3ccc4ccccc4c3)CC2)c1 | 62* | -5 | -3 | 4 | -19 | -4 | 42 | 1 | 5
COc1ccc(OCC(=O)N2CCN(C(=O)c3cccc(F)c3)CC2)cc1 | 81* | -6 | 1 | 9 | -6 | -20 | 61* | -1 | 5
O=S(=O)(Nc1ccc(-c2nc3cccnc3s2)cc1)c1ccccc1F | -7 | 1 | 6 | -11 | -15 | -18 | · | · | ·
N#C/C(=C/c1ccc2c(c1)OCO2)C(=O)NCCc1c[nH]c2ccccc12 | 51* | 0 | 8 | 13 | 3 | 7 | 44 | 1 | 9
COc1ccc(OCC(=O)N2CCN(C(=O)c3ccc(F)cc3)CC2)cc1 | 79* | 0 | 4 | 7 | 8 | 8 | 65* | 1 | 5
CSC1=C(C#N)C(c2ccccc2Cl)C(C(C)=O)=C(C)N1 (centres undefined) | 65* | -1 | -3 | -3 | 8 | 10 | 48 | 3 | 10
COc1cc2cc(C(c3nnnn3C3CCCC3)N(C)C3CCCCC3)c(=O)[nH]c2cc1OC (centres undefined) | 58* | -2 | 13 | -7 | 8 | -2 | 54* | 2 | 3
COc1ccc(OC)c(NC(=O)CS(=O)(=O)Cc2ccccc2)c1 | 2 | -2 | 8 | 5 | -7 | -53 | · | · | ·
Cn1nc(C(C)(C)C)cc1C(=O)N1CCCCC1c1cc(C(=O)Nc2ccccc2)no1 (centres undefined) | 8 | · | · | · | -4 | · | · | · | ·
Cc1cccc(OCc2nnc(SCC(=O)N3CCCC3)o2)c1 | 6 | 1 | 2 | 4 | 1 | -17 | · | · | ·
Cc1ccc(NNC(=S)Nc2ccc(C(C)C)cc2)c(C)c1 | 70* | -5 | -2 | 42 | 19 | 30 | 62* | -1 | -8
SMILES | EBI2 antag | APJ agonist | Beta2AR agonist | CCR6 antag | CXCR6 block | APJ antagonist | EBI2 antag conf | EBI2 agonist | bGal counter
Cc1ccc(/C=C/C(=O)N2CCN(Cc3ccccc3)CC2)o1 | 2 | 3 | -8 | 9 | -3 | 8 | · | · | ·
Cc1cccc(-c2nc3c(c(=O)c4ccccc4n3C)c(=O)n2-c2ccccc2)c1 | 2 | -4 | 0 | 6 | 4 | 4 | · | · | ·
OC[C@@H]1CN(Cc2ccc(Cl)cc2)C[C@H](n2cnc3c(NC4CC4)ncnc32)O1 | 83* | · | · | · | -6 | · | 82* | -1 | -16
COc1ccc(-c2ccc(-c3nc4ccc(C)cn4c3NC3CCCCC3)cc2OC)cc1 | 72* | 9 | 4 | 26 | 16 | -11 | 65*! | 0 | -11
Cc1ccc(NC(=O)COc2cccc(Oc3ccccc3)c2)cc1S(=O)(=O)N1CCOCC1 | 13 | 1 | -9 | 9 | 3 | -16 | · | · | ·
Nc1ccc(Nc2nc(-c3cc4ccccc4oc3=O)cs2)cc1 | 12 | -2 | 4 | 11 | -6 | -42 | · | · | ·
O=C(/C=C/c1cccc([N+](=O)[O-])c1)N1CCN(Cc2ccc3c(c2)OCO3)CC1 | 50* | 3 | -6 | 0 | -11 | 6 | 31 | 1 | 0
COc1ccc(CCNC(=O)Cc2ccc(OC)c(OC)c2)cc1OC | -4 | 2 | 5 | -4 | -4 | -85 | · | · | ·
COc1ccccc1Cc1c(-c2ccc(C#N)cc2)nc2c3ccccc3ccn12 | 43* | · | · | · | 2 | · | 19 | -1 | 7
Cc1cccc(OCc2nnc(SCC(=O)N3c4ccccc4CCc4ccccc43)o2)c1 | 52* | -2 | 6 | 19 | 4 | 2 | 5 | 0 | 3
O=C1C=C(c2cccc3c2sc2ccccc23)C[C@@H](c2ccc(Cl)cc2)C1 | 45* | -2 | 0 | 11 | 12 | -4 | 34 | 1 | 4
CCc1ccc(C(=O)COC(=O)c2ccccc2OC)cc1 | -4 | 2 | -5 | 12 | -8 | 1 | · | · | ·
